Reference: ChEMBL document CHEMBL1156036, “A class of novel N-(3S-1,2,3,4-tetrahydroisoquinoline-3-carbonyl)-L-amino acid derivatives: their synthesis, anti-thrombotic activity evaluation, and 3D QSAR analysis” (Eur J Med Chem, 2009)
Square brackets hold non-standard residues; d marks the D form. Peptide text beside a SMILES is read from it. Tic = O=C(O)[C@@H]1Cc2ccccc2CN1

Key:
Assay type in all cases: functional
[1] = Antiplatelet aggregatory activity in pig […] assessed as inhibition of thrombin-induced platelet aggregation; conditions: Sus scrofa
Outline: (§1)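 Pig blood spun 1000g 10 min for platelet-rich plasma, then 1500g 10 min for platelet-poor plasma; platelets adjusted to 2×10^8/ml with autologous PPP. Test agent in NS (final 100 to 0.001 μM) added to 0.5 ml plasma, then inducer in NS: PAF 0.1 μM, ADP 10 μM, AA 350 μM or thrombin 0.1 U/ml (final). Optical aggregometry, 37 °C, 5 min, six tubes.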

[2] = Antiplatelet aggregatory activity in pig […] assessed as inhibition of platelet-activating factor-induced platelet aggregation; conditions: Sus scrofa; outline: as §1
[3] = Antiplatelet aggregatory activity in pig […] assessed as inhibition of ADP-induced platelet aggregation; conditions: Sus scrofa; outline: as §1
Rattus norvegicus [4] = test: Antithrombotic activity in Wistar rat assessed as reduction of wet thrombus weight at 5 umol/kg, iv after 15 mins
Outline: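 Male Wistar rats, 250-300 g, given agent dissolved in NS (kept on ice) intravenously; Aspirin 15 μmol/kg as reference, NS as vehicle. Pentobarbital sodium 80.0 mg/kg i.p. Arteriovenous shunt from right carotid artery to left jugular vein via polyethylene tube containing a thread; blood flowed 15 min; wet thrombus weighed, n = 12, mean ± SD.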

[5] = Antiplatelet aggregatory activity in pig […] assessed as inhibition of arachidonic acid-induced platelet aggregation; conditions: Sus scrofa; outline: as §1
Rattus norvegicus [6] = species on record: Rattus norvegicus; test: Ratio of compound antithrombotic potency to aspirin antithrombotic potency in Wistar rat assessed as reduction of wet thrombus weight

| IC50 [1] [µM] | IC50 [2] [µM] | IC50 [3] [µM] | IC50 [5] [µM] | Compound | Activity (Rattus norvegicus [4]) [mg] | Ratio (Rattus norvegicus [6]) |
| --- | --- | --- | --- | --- | --- | --- |
| 0.336 | 0.218 | 0.188 | 0.553 | O=C(O)[C@H](Cc1ccccc1)NC(=O)[C@@H]1Cc2ccccc2CN1 (H-[Tic]-Phe-OH) | 19.11 | >30 |
| 0.935 | 0.138 | 0.235 | 0.494 | NC(=O)CC[C@H](NC(=O)[C@@H]1Cc2ccccc2CN1)C(=O)O (H-[Tic]-Gln-OH) | 22.08 | >30 |
| 0.545 | 0.176 | 0.482 | 0.356 | O=C(O)CC[C@H](NC(=O)[C@@H]1Cc2ccccc2CN1)C(=O)O (H-[Tic]-Glu-OH) | 19.69 | >30 |
| 0.73 | 0.891 | 0.336 | 0.573 | CC(C)C[C@H](N)C(=O)N1Cc2ccccc2C[C@H]1C(=O)O (H-Leu-[Tic]-OH) | 19.12 |  |
| 0.829 | 0.472 | 0.323 | 0.521 | NCCCC[C@H](N)C(=O)N1Cc2ccccc2C[C@H]1C(=O)O (H-Lys-[Tic]-OH) | 21.31 |  |
| 0.674 | 0.831 | 0.315 | 0.238 | CC[C@H](C)[C@H](N)C(=O)N1Cc2ccccc2C[C@H]1C(=O)O (H-Ile-[Tic]-OH) | 21.14 |  |
| 0.199 | 0.943 | 0.382 | 0.388 | CC(C)[C@H](NC(=O)[C@@H]1Cc2ccccc2CN1)C(=O)O (H-[Tic]-Val-OH) | 19.2 | >30 |
| 0.306 | 0.791 | 0.496 | 0.108 | O=C(O)CNC(=O)[C@@H]1Cc2ccccc2CN1 (H-[Tic]-Gly-OH) | 20.24 | >30 |
| 0.37 | 0.724 | 0.661 | 0.491 | O=C(O)[C@H](Cc1c[nH]cn1)NC(=O)[C@@H]1Cc2ccccc2CN1 (H-[Tic]-His-OH) | 20.86 | >30 |
| 0.684 | 0.67 | 0.324 | 0.351 | N[C@@H](Cc1c[nH]cn1)C(=O)N1Cc2ccccc2C[C@H]1C(=O)O (H-His-[Tic]-OH) | 21.78 |  |
| 0.157 | 0.633 | 0.329 | 0.391 | O=C(O)C[C@H](NC(=O)[C@@H]1Cc2ccccc2CN1)C(=O)O (H-[Tic]-Asp-OH) | 21.67 | >30 |
|  | 0.383 | 0.345 | 0.344 | N[C@@H](CC(=O)O)C(=O)N1Cc2ccccc2C[C@H]1C(=O)O (H-Asp-[Tic]-OH) | 20.3 |  |
| 0.234 | 0.668 | 0.12 | 0.374 | O=C(O)[C@H](Cc1c[nH]c2ccccc12)NC(=O)[C@@H]1Cc2ccccc2CN1 (H-[Tic]-Trp-OH) | 21.3 | >30 |
| 0.485 | 0.352 | 0.35 | 0.104 | C[C@H](NC(=O)[C@@H]1Cc2ccccc2CN1)C(=O)O (H-[Tic]-Ala-OH) | 21.4 | >30 |
| 0.454 | 1.61 | 0.478 | 0.29 | CC(C)C[C@H](NC(=O)[C@@H]1Cc2ccccc2CN1)C(=O)O (H-[Tic]-Leu-OH) | 20.23 | >30 |
| 0.312 | 0.376 | 0.229 | 0.191 | CSCC[C@H](NC(=O)[C@@H]1Cc2ccccc2CN1)C(=O)O (H-[Tic]-Met-OH) | 21.74 | >30 |

| IC50 [1] [µM] | IC50 [2] [µM] | IC50 [3] [µM] | IC50 [5] [µM] | Compound | Activity (Rattus norvegicus [4]) [mg] | Ratio (Rattus norvegicus [6]) |
| --- | --- | --- | --- | --- | --- | --- |
| 0.498 | 0.267 | 0.103 | 0.572 | N[C@@H](CO)C(=O)N1Cc2ccccc2C[C@H]1C(=O)O (H-Ser-[Tic]-OH) | 18 |  |
| 0.741 | 0.945 | 0.651 | 0.452 | C[C@H](N)C(=O)N1Cc2ccccc2C[C@H]1C(=O)O (H-Ala-[Tic]-OH) | 20.3 |  |
| 0.657 | 0.938 | 0.54 | 0.443 | CC[C@H](C)[C@H](NC(=O)[C@@H]1Cc2ccccc2CN1)C(=O)O (H-[Tic]-Ile-OH) | 20.03 | >30 |
| 0.551 | 0.153 | 0.47 | 0.166 | NC(=O)C[C@H](NC(=O)[C@@H]1Cc2ccccc2CN1)C(=O)O (H-[Tic]-Asn-OH) | 20.24 | >30 |
| 0.879 | 0.404 | 0.24 | 0.215 | C[C@@H](O)[C@H](N)C(=O)N1Cc2ccccc2C[C@H]1C(=O)O (H-Thr-[Tic]-OH) | 20.73 |  |
| 0.185 | 1.4 | 0.364 | 0.103 | O=C(O)[C@@H]1CCCN1C(=O)[C@@H]1Cc2ccccc2CN1 (H-[Tic]-Pro-OH) | 20.25 | >30 |
|  | 0.409 | 0.265 | 0.382 | CSCC[C@H](N)C(=O)N1Cc2ccccc2C[C@H]1C(=O)O (H-Met-[Tic]-OH) | 19.56 |  |
| 0.589 | 0.544 | 0.494 | 0.369 | N[C@@H](CCC(=O)O)C(=O)N1Cc2ccccc2C[C@H]1C(=O)O (H-Glu-[Tic]-OH) | 20.87 |  |
| 0.495 | 0.36 | 0.534 | 0.43 | NC(=O)C[C@H](N)C(=O)N1Cc2ccccc2C[C@H]1C(=O)O (H-Asn-[Tic]-OH) | 22.66 |  |
| 0.565 | 0.517 | 0.21 | 0.298 | N=C(N)NCCC[C@H](N)C(=O)N1Cc2ccccc2C[C@H]1C(=O)O (H-Arg-[Tic]-OH) | 20.06 |  |
| 0.555 | 0.392 | 0.302 | 0.407 | NC(=O)CC[C@H](N)C(=O)N1Cc2ccccc2C[C@H]1C(=O)O (H-Gln-[Tic]-OH) | 21.3 |  |
| 0.761 | 0.875 | 0.365 | 0.44 | NCC(=O)N1Cc2ccccc2C[C@H]1C(=O)O (H-Gly-[Tic]-OH) | 21.17 |  |
| 0.653 | 0.632 | 0.389 | 0.423 | CC(C)[C@H](N)C(=O)N1Cc2ccccc2C[C@H]1C(=O)O (H-Val-[Tic]-OH) | 20.12 |  |
| 0.59 |  | 0.373 | 0.526 | O=C(O)[C@@H]1Cc2ccccc2CN1C(=O)[C@@H]1CCCN1 (H-Pro-[Tic]-OH) | 21.09 |  |
| 0.851 |  | 0.37 | 0.666 | N[C@@H](Cc1ccccc1)C(=O)N1Cc2ccccc2C[C@H]1C(=O)O (H-Phe-[Tic]-OH) | 22.23 |  |

| Compound | IC50 [1] [µM] | IC50 [2] [µM] | IC50 [3] [µM] | IC50 [5] [µM] | Activity (Rattus norvegicus [4]) [mg] | Ratio (Rattus norvegicus [6]) |
| --- | --- | --- | --- | --- | --- | --- |
| N[C@@H](Cc1ccc(O)cc1)C(=O)N1Cc2ccccc2C[C@H]1C(=O)O (H-Tyr-[Tic]-OH) | 0.736 | 0.668 |  | 0.535 | 20.92 |  |
